Assay results from ChEMBL document CHEMBL1134346, “Labeling and evaluation of N-[11C]methylated quinoline-2-carboxamides as potential radioligands for visualization of peripheral benzodiazepine receptors” (J Med Chem, 2001).

What follows are compounds tested against Translocator protein (Rattus norvegicus) (UniProt P16257) (assay: Tissue (adrenal gland) concentration of radioactivity at 30 min post-injection into Albino male CD rats after pretreatment with cold PK 11195.). Settings: not given.
Chain of Translocator protein (Rattus norvegicus) (P16257 whole entry, looked up): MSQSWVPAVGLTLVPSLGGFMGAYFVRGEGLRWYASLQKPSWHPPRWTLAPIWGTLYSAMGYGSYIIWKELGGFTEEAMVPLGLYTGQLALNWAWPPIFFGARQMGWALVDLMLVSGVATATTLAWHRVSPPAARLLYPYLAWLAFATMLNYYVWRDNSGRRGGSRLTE
Type: functional, tissue-based
Outline: (§1)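 Separate groups of five rats received tail-vein PK 11195 (1.4-1.6 mg; 5 mg/kg) in 30 µL DMSO:EtOH 1:1, or vehicle alone, immediately before iv radioligand (90-170 µCi in saline, 0.9-1 Ci/µmol). Rats were decapitated at 30 min and tissues gamma-counted; values are %I.D./g.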
In the case of CCC(C)N(C)C(=O)c1nc2ccccc2c(-c2ccccc2)c1C (stereo not given), the I.D./g is reported as > 0.94%.

Organism: Rattus norvegicus
Assay: Tissue (testicle) distribution in Albino male CD rats after 5 minutes expressed as percent of injected dose per gram of organ.
Type: ADME, organism-based
Settings: in vivo
Outline: (§2)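 Male albino CD rats (225-250 g) received the 11C-labelled radioligand in saline by tail-vein injection. Three rats per time point were decapitated under light ether anaesthesia at 5, 15, 30, 60 or 90 min. Blood was collected heparinized and plasma separated by centrifugation. The pituitary was dissected from the brain. Lung, liver (three-lobe pieces) and right deltoid muscle were sampled, washed in cold saline, gamma-counted and weighed. Results are %I.D./g.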
Work on CCC(C)N(C)C(=O)c1nc2ccccc2c(-c2ccccc2)c1C (stereo not given) yielded an I.D./g of 0.06%.

Organism: Rattus norvegicus
Assay: Tissue (liver) distribution in Albino male CD rats after 60 minutes expressed as percent of injected dose per gram of organ.
Type: ADME, organism-based
Settings: in vivo, 1 h
Outline: as §2
CCC(C)N(C)C(=O)c1nc2ccccc2c(-c2ccccc2)c1C (stereo not given) was tested, and the I.D./g was 0.32%.

Organism: Rattus norvegicus
Assay: Tissue (spleen) distribution in Albino male CD rats after 90 minutes expressed as percent of injected dose per gram of organ.
Type: ADME, organism-based
Settings: in vivo, 1.5 h
For CCC(C)N(C)C(=O)c1nc2ccccc2c(-c2ccccc2)c1C (stereo not given), the I.D./g was 1.06%.

Organism: Rattus norvegicus
Assay: Tissue (kidney) distribution in Albino male CD rats after 60 minutes expressed as percent of injected dose per gram of organ.
Type: ADME, organism-based
Settings: in vivo, 1 h
Outline: (§3)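 Radioligand given in saline into tail vein of male albino CD rats (225-250 g); 100-200 µCi per animal, 1-2 Ci/µmol at injection depending on radioligand. Three rats per time point were decapitated under light ether anaesthesia. Blood, plasma, brain regions and washed organs were weighed and gamma-counted. Uptake is %I.D./g tissue, mean ± SD.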
Work on CCC(C)N(C)C(=O)c1nc2ccccc2c(-c2ccccc2)c1C (stereo not given) yielded an I.D./g of 0.78%.

Organism: Rattus norvegicus
Assay: Tissue (lung) distribution in Albino male CD rats after 30 minutes expressed as percent of injected dose per gram of organ.
Type: ADME, organism-based
Settings: in vivo, 0.5 h
Outline: as §2
With CCC(C)N(C)C(=O)c1nc2ccccc2c(-c2ccccc2)c1C (stereo not given) the I.D./g was 2.34%.

Organism: Rattus norvegicus
Assay: Tissue (spleen) concentration of radioactivity at 30 min post-injection into Albino male CD rats with vehicle.
Type: ADME, organism-based
Settings: in vivo, 0.5 h
Outline: (§4)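 Blocking study in male albino CD rats, five per group. Immediately before the 11C radioligand (in saline, i.v. tail vein), rats received 30 µL tail-vein PK 11195 (5 mg/kg; 1.4-1.6 mg) in DMSO:EtOH 1:1, or vehicle. Rats were decapitated at 30 min. Tissues were dissected, washed, gamma-counted and weighed as in the biodistribution study. Results are %I.D./g.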
Work on CCC(C)N(C)C(=O)c1nc2ccccc2c(-c2ccccc2)c1C (stereo not given) yielded an I.D./g of 0.56%.

Organism: Rattus norvegicus
Assay: Tissue (plasma) distribution in Albino male CD rats after 15 minutes expressed as percent of injected dose per gram of organ.
Type: ADME, organism-based
Settings: in vivo, 0.25 h
Outline: as §2
CCC(C)N(C)C(=O)c1nc2ccccc2c(-c2ccccc2)c1C (stereo not given) gave an I.D./g of 0.05%.

Organism: Rattus norvegicus
Assay: Tissue (pituitary) distribution in Albino male CD rats after 60 minutes expressed as percent of injected dose per gram of organ.
Type: ADME, organism-based, Pituitary gland
Settings: in vivo, 1 h
Outline: as §2
CCC(C)N(C)C(=O)c1nc2ccccc2c(-c2ccccc2)c1C (stereo not given) gave an I.D./g of 0.25%.

Organism: Rattus norvegicus
Assay: Tissue (blood) distribution in Albino male CD rats after 5 minutes expressed as percent of injected dose per gram of organ.
Type: ADME, organism-based
Settings: in vivo
Outline: as §3
For CCC(C)N(C)C(=O)c1nc2ccccc2c(-c2ccccc2)c1C (stereo not given), the I.D./g was 0.13%.

Organism: Rattus norvegicus
Assay: Tissue (cerebellum) distribution in Albino male CD rats after 15 minutes expressed as percent of injected dose per gram of organ.
Type: ADME, organism-based
Settings: in vivo, 0.25 h
Outline: as §3
CCC(C)N(C)C(=O)c1nc2ccccc2c(-c2ccccc2)c1C (stereo not given) was tested, and the I.D./g was 0.08%.

These compounds were tested against Translocator protein (Rattus norvegicus) (UniProt P16257) (assay: Tissue (muscle) concentration of radioactivity at 30 min post-injection into Albino male CD rats after pretreatment with cold PK 11195.). Settings: not given.
Type: functional
Outline: as §4
For CCC(C)N(C)C(=O)c1nc2ccccc2c(-c2ccccc2)c1C (stereo not given), the I.D./g was > 0.07%.

Organism: Rattus norvegicus
Assay: Tissue (kidney) distribution in Albino male CD rats after 5 minutes expressed as percent of injected dose per gram of organ.
Type: ADME, organism-based
Settings: in vivo
Outline: as §3
CCC(C)N(C)C(=O)c1nc2ccccc2c(-c2ccccc2)c1C (stereo not given) was tested, and the I.D./g was 0.59%.

Organism: Rattus norvegicus
Assay: Tissue (kidney) concentration of radioactivity at 30 min post-injection into Albino male CD rats with vehicle.
Type: ADME, organism-based
Settings: in vivo, 0.5 h
Outline: as §1
With CCC(C)N(C)C(=O)c1nc2ccccc2c(-c2ccccc2)c1C (stereo not given) the I.D./g was 0.45%.

Organism: Rattus norvegicus
Assay: Tissue (lung) distribution in Albino male CD rats after 5 minutes expressed as percent of injected dose per gram of organ.
Type: ADME, organism-based
Settings: in vivo
Outline: as §2
CCC(C)N(C)C(=O)c1nc2ccccc2c(-c2ccccc2)c1C (stereo not given) was tested, and the I.D./g was 3.09%.

Organism: Rattus norvegicus
Assay: Tissue (adrenal gland) distribution in Albino male CD rats after 5 minutes expressed as percent of injected dose per gram of organ.
Type: ADME, organism-based
Settings: in vivo
Outline: as §3
With CCC(C)N(C)C(=O)c1nc2ccccc2c(-c2ccccc2)c1C (stereo not given) the I.D./g was 1.32%.

Organism: Rattus norvegicus
Assay: Tissue (intestine) distribution in Albino male CD rats after 15 minutes expressed as percent of injected dose per gram of organ.
Type: ADME, organism-based
Settings: in vivo, 0.25 h
Outline: as §3
CCC(C)N(C)C(=O)c1nc2ccccc2c(-c2ccccc2)c1C (stereo not given) gave an I.D./g of 0.32%.

Organism: Rattus norvegicus
Assay: Tissue (cerebellum) distribution in Albino male CD rats after 90 minutes expressed as percent of injected dose per gram of organ.
Type: ADME, organism-based
Settings: in vivo, 1.5 h
Outline: as §3
With CCC(C)N(C)C(=O)c1nc2ccccc2c(-c2ccccc2)c1C (stereo not given) the I.D./g was 0.04%.

Organism: Rattus norvegicus
Assay: Tissue (liver) distribution in Albino male CD rats after 15 minutes expressed as percent of injected dose per gram of organ.
Type: ADME, organism-based
Settings: in vivo, 0.25 h
Outline: as §3
Work on CCC(C)N(C)C(=O)c1nc2ccccc2c(-c2ccccc2)c1C (stereo not given) yielded an I.D./g of 0.5%.

Organism: Rattus norvegicus
Assay: Tissue (testicle) distribution in Albino male CD rats after 30 minutes expressed as percent of injected dose per gram of organ.
Type: ADME, organism-based
Settings: in vivo, 0.5 h
Outline: as §2
In the case of CCC(C)N(C)C(=O)c1nc2ccccc2c(-c2ccccc2)c1C (stereo not given), the I.D./g is reported as 0.08%.
